Test results as given in ChEMBL document CHEMBL3611989, “Discovery and characterization of aryl isonitriles as a new class of compounds versus methicillin- and vancomycin-resistant Staphylococcus aureus” (Eur J Med Chem, 2015).
In brackets after ≈: the same amount, converted by molar mass.

Legend:
Staphylococcus aureus [1] = assay: Antimicrobial activity against methicillin-sensitive Staphylococcus aureus NRS72 assessed as reduction in bacterial growth incubated for 18 to 20 hrs at 37 degC by broth microdilution method; assay type: functional
In short: (§1)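 Modified CLSI broth microdilution. Bacterial suspension of about 1 × 10^5 CFU/mL in tryptic soy broth. Each agent was added in triplicate to the first row and serially diluted down the plate. Plates were incubated at 37 °C for 18-20 h. MIC was read as the lowest concentration with no visible growth.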

Staphylococcus aureus [2] = assay: Antimicrobial activity against methicillin-resistant Staphylococcus aureus USA100 assessed as reduction in bacterial growth incubated for 18 to 20 hrs at 37 degC by broth microdilution method; assay type: functional; in short: as §1
Staphylococcus aureus [3] = assay: Antimicrobial activity against vancomycin-intermediate-resistant Staphylococcus aureus NRS1 assessed as reduction in bacterial growth incubated for 18 to 20 hrs at 37 degC by broth microdilution method; assay type: functional; in short: as §1
Staphylococcus aureus [4] = assay: Antimicrobial activity against methicillin-resistant Staphylococcus aureus NRS119 assessed as reduction in bacterial growth incubated for 18 to 20 hrs at 37 degC by broth microdilution method; assay type: functional; in short: as §1
Staphylococcus aureus [5] = assay: Antimicrobial activity against methicillin-resistant Staphylococcus aureus USA200 assessed as reduction in bacterial growth incubated for 18 to 20 hrs at 37 degC by broth microdilution method; assay type: functional; in short: as §1
Staphylococcus aureus [6] = assay: Antimicrobial activity against methicillin-resistant Staphylococcus aureus USA500 assessed as reduction in bacterial growth incubated for 18 to 20 hrs at 37 degC by broth microdilution method; assay type: functional; in short: as §1
Staphylococcus aureus [7] = assay: Antimicrobial activity against methicillin-resistant Staphylococcus aureus USA700 assessed as reduction in bacterial growth incubated for 18 to 20 hrs at 37 degC by broth microdilution method; assay type: functional; in short: as §1
Staphylococcus aureus [8] = assay: Antimicrobial activity against methicillin-resistant Staphylococcus aureus USA300 assessed as reduction in bacterial growth incubated for 18 to 20 hrs at 37 degC by broth microdilution method; assay type: functional; in short: as §1
Staphylococcus aureus [9] = assay: Antimicrobial activity against vancomycin-resistant Staphylococcus aureus VRS2 assessed as reduction in bacterial growth incubated for 18 to 20 hrs at 37 degC by broth microdilution method; assay type: functional; in short: as §1
J774 [10] = assay type: cell-based; settings: mouse, j774, 2 h, 128 µM
J774 [11] = assay: Cytotoxicity against mouse J774 cells assessed as reduction in cell viability at 32 uM incubated for 2 hrs by MTS assay; assay type: cell-based; settings: j774, 2 h
In short: (§2)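 Murine J774 macrophages grown in DMEM with 10% FBS at 37 °C, 5% CO2. Compounds were tested in triplicate at 16, 32, 64 and 128 μM for 2 h, with DMSO-matched vehicle controls. MTS reagent was then added and absorbance read at OD490. Viability is given as percent of DMSO-treated cells (mean of triplicate ± standard deviation), compared by paired t-test (P < 0.05).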

J774 [12] = assay: Cytotoxicity against mouse J774 cells assessed as reduction in cell viability at 64 uM incubated for 2 hrs by MTS assay; assay type: cell-based; settings: j774, 2 h; in short: as §2

Row | Compound | MIC (Staphylococcus aureus [1]) | MIC (Staphylococcus aureus [2]) | MIC (Staphylococcus aureus [3]) | MIC (Staphylococcus aureus [4]) | MIC (Staphylococcus aureus [5]) | MIC (Staphylococcus aureus [6]) | MIC (Staphylococcus aureus [7]) | MIC (Staphylococcus aureus [8]) | MIC (Staphylococcus aureus [9]) | Activity (J774 [10]) | Activity (J774 [11]) | Activity (J774 [12])
1 | [C-]#[N+]c1cccc(/C=C/c2ccncc2)c1 | 64 µM (≈ 13.2 µg/mL) | 32 µM (≈ 6.6 µg/mL) | 32 µM (≈ 6.6 µg/mL) | 32 µM (≈ 6.6 µg/mL) | 64 µM (≈ 13.2 µg/mL) | 64 µM (≈ 13.2 µg/mL) | 64 µM (≈ 13.2 µg/mL) | 32 µM (≈ 6.6 µg/mL) | 64 µM (≈ 13.2 µg/mL) |  |  | 
2 | [C-]#[N+]c1ccccc1-c1ccccc1 | > 128 µM | 16 µM (≈ 2.87 µg/mL) | 8 µM (≈ 1.43 µg/mL) | > 128 µM | 16 µM (≈ 2.87 µg/mL) | > 128 µM | 16 µM (≈ 2.87 µg/mL) | > 128 µM | > 128 µM |  |  | 
3 | [C-]#[N+]c1ccccc1/C=C(\CC)c1ccc(OC)cc1 |  |  | 4 µM (≈ 1.05 µg/mL) | > 128 µM |  |  | 4 µM (≈ 1.05 µg/mL) | 16 µM (≈ 4.21 µg/mL) | 8 µM (≈ 2.11 µg/mL) | Toxic | Non-toxic | Toxic
4 | [C-]#[N+]c1ccccc1/C=C/c1cccc(C(F)(F)F)c1 | 2 µM (≈ 0.547 µg/mL) | 4 µM (≈ 1.09 µg/mL) | 2 µM (≈ 0.547 µg/mL) |  | 4 µM (≈ 1.09 µg/mL) |  | 4 µM (≈ 1.09 µg/mL) |  | 8 µM (≈ 2.19 µg/mL) | Toxic | Non-toxic | Non-toxic
5 | [C-]#[N+]c1ccccc1/C=C(\C)c1ccccc1 | 8 µM (≈ 1.75 µg/mL) | 8 µM (≈ 1.75 µg/mL) | 4 µM (≈ 0.877 µg/mL) | > 128 µM | 64 µM (≈ 14 µg/mL) | > 128 µM | 16 µM (≈ 3.51 µg/mL) | > 128 µM | > 128 µM |  |  | 
6 | [C-]#[N+]c1ccc(/C=C/c2ccccn2)cc1 | 64 µM (≈ 13.2 µg/mL) | 128 µM (≈ 26.4 µg/mL) | 64 µM (≈ 13.2 µg/mL) | 128 µM (≈ 26.4 µg/mL) | 128 µM (≈ 26.4 µg/mL) | 64 µM (≈ 13.2 µg/mL) | 128 µM (≈ 26.4 µg/mL) | 32 µM (≈ 6.6 µg/mL) | 64 µM (≈ 13.2 µg/mL) |  |  | 
7 | [C-]#[N+]c1ccc(/C=C/c2cccnc2)cc1 | 16 µM (≈ 3.3 µg/mL) | 16 µM (≈ 3.3 µg/mL) | 32 µM (≈ 6.6 µg/mL) | 64 µM (≈ 13.2 µg/mL) | 32 µM (≈ 6.6 µg/mL) | 32 µM (≈ 6.6 µg/mL) | 16 µM (≈ 3.3 µg/mL) |  | 8 µM (≈ 1.65 µg/mL) | Toxic | Non-toxic | Non-toxic
8 | [C-]#[N+]c1ccccc1/C=C(\CCC)c1ccccc1 | 16 µM (≈ 3.96 µg/mL) | 16 µM (≈ 3.96 µg/mL) | 8 µM (≈ 1.98 µg/mL) | 32 µM (≈ 7.91 µg/mL) | 16 µM (≈ 3.96 µg/mL) | 16 µM (≈ 3.96 µg/mL) | 16 µM (≈ 3.96 µg/mL) | 32 µM (≈ 7.91 µg/mL) | 32 µM (≈ 7.91 µg/mL) |  |  | 
9 | [C-]#[N+]c1ccccc1/C=C/c1ccc(CCCC)cc1 | > 128 µM |  |  | > 128 µM | > 128 µM | > 128 µM |  | > 128 µM | > 128 µM |  |  | 
10 | [C-]#[N+]c1cccc(/C=C/c2cccnc2)c1 | 64 µM (≈ 13.2 µg/mL) | 32 µM (≈ 6.6 µg/mL) | 64 µM (≈ 13.2 µg/mL) | 64 µM (≈ 13.2 µg/mL) | 64 µM (≈ 13.2 µg/mL) | 64 µM (≈ 13.2 µg/mL) | 64 µM (≈ 13.2 µg/mL) | 32 µM (≈ 6.6 µg/mL) | 64 µM (≈ 13.2 µg/mL) |  |  | 
11 | [C-]#[N+]c1ccccc1CP(=O)(OCC)OCC | > 128 µM | > 128 µM | 128 µM (≈ 32.4 µg/mL) | > 128 µM | 128 µM (≈ 32.4 µg/mL) | > 128 µM | > 128 µM | > 128 µM | > 128 µM |  |  | 
12 | CN[C@H](CC(C)C)C(=O)N[C@H]1C(=O)N[C@@H](CC(N)=O)C(=O)N[C@H]2C(=O)N[C@H]3C(=O)N[C@H](C(=O)N[C@H](C(=O)O)c4cc(O)cc(O)c4-c4cc3ccc4O)[C@H](O)c3ccc(c(Cl)c3)Oc3cc2cc(c3O[C@@H]2O[C@H](CO)[C@@H](O)[C@H](O)[C@H]2O[C@H]2C[C@](C)(N)[C@H](O)[C@H](C)O2)Oc2ccc(cc2Cl)[C@H]1O [VANCOMYCIN] | < 1 µM | 2 µM (≈ 2.9 µg/mL) | 8 µM (≈ 11.6 µg/mL) |  |  | 4 µM (≈ 5.8 µg/mL) |  |  | 128 µM (≈ 186 µg/mL) |  |  | 
13 | Nc1ccccc1CCc1ccccc1 | > 128 µM | > 128 µM | 8 µM (≈ 1.58 µg/mL) | > 128 µM | 32 µM (≈ 6.31 µg/mL) | > 64 µM | > 64 µM | > 128 µM | > 64 µM |  |  | 
14 | [C-]#[N+]c1ccccc1C=C(c1ccccc1)c1ccccc1 | 8 µM (≈ 2.25 µg/mL) | 8 µM (≈ 2.25 µg/mL) | 4 µM (≈ 1.13 µg/mL) | 16 µM (≈ 4.5 µg/mL) | 8 µM (≈ 2.25 µg/mL) | 8 µM (≈ 2.25 µg/mL) | 4 µM (≈ 1.13 µg/mL) | 16 µM (≈ 4.5 µg/mL) | 16 µM (≈ 4.5 µg/mL) |  |  | 
15 | [C-]#[N+]c1ccccc1/C=C(\CC)c1ccc(C(F)(F)F)cc1 | 8 µM (≈ 2.41 µg/mL) |  | 8 µM (≈ 2.41 µg/mL) | 64 µM (≈ 19.3 µg/mL) |  |  |  | 32 µM (≈ 9.64 µg/mL) | 16 µM (≈ 4.82 µg/mL) |  |  | 
